≈ marks a conversion by molar mass, not a printed value. Numbered stars: 1 amine (or outer) side, 2 acyl side, 3 side chain; on linkers, the order of the positions; unused ones are H or OH. Bridge positions count the residues as written; N and C are the ends. Square brackets hold non-standard residues; d marks the D form. Peptide text beside a SMILES is read from it. ξ: configuration not given here. X2 = O=C(CCC(=O)N1CCNCC1)Nc1cc(C[C@H](N[*:1])C(=O)[*:2])ccc1O; X3 = O=C(O)CCC(=O)Nc1cc(C[C@H](N[*:1])C(=O)[*:2])ccc1O; Gln(3R-OH) = NC(=O)C[C@@H](O)[C@H](N)C(=O)O; X1 = CCCCCCCCCCCCC[C@H](CC(=O)[*:1])O[*:2]; Pro(3S-OH) = O=C(O)[C@H]1NCC[C@@H]1O; Hyp = O=C(O)[C@@H]1C[C@@H](O)CN1; Orn = NCCC[C@H](N)C(=O)O; ξA = CC(N)C(=O)O
Legend:
Mus musculus [1] = species: Mus musculus; assay: Ability to hemolyze ICR mouse RBCs at 1 mg/mL using microtiter red blood cell hemolysis assay.
Aspergillus fumigatus [2] = assay: In vitro antifungal activity against Aspergillus fumigatus 8004 by broth microdilution method; assay type: functional
Outline: (§1)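 Broth microdilution run to NCCLS M27-A guidelines. MIC read per that standard.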

Candida albicans [3] = assay: In vitro antifungal activity against Candida albicans FP633 by broth microdilution method; assay type: functional
Outline: as §1

Candida albicans [4] = assay: In vitro antifungal activity against Candida albicans 13004 by broth microdilution method; assay type: functional
Outline: as §1

Aspergillus fumigatus [5] = assay: In vitro antifungal activity against Aspergillus fumigatus FP1305 by broth microdilution method; assay type: functional
Outline: as §1

Mus musculus [6] = assay: Compound was evaluated in vivo for antifungal activity and efficacy in disseminated murine candidiasis was determined; assay type: functional

| Structure (SMILES) | Hemolytic activity (Mus musculus [1]) [%] | MIC (Aspergillus fumigatus [2]) [µg/mL] | MIC (Candida albicans [3]) [µg/mL] | MIC (Candida albicans [4]) [µg/mL] | MIC (Aspergillus fumigatus [5]) [µg/mL] | ED50 (Mus musculus [6]) [mg/kg] |
| --- | --- | --- | --- | --- | --- | --- |
| CCCCCCCCCCCCC[C@H](CC(=O)N[C@H](C(=O)N[C@H](C)C(=O)N[C@@H](Cc1ccc(OCC(=O)NCCN)cc1)C(=O)N[C@H](C(=O)N1C[C@H](O)C[C@H]1C(=O)N[C@H](C(=O)N[C@H](C(=O)N1CC[C@H](O)[C@H]1C(=O)N[C@H](C(=O)NCC(=O)N[C@H](C(N)=O)[C@@H](C)O)[C@H](O)CC(N)=O)[C@@H](C)O)[C@@H](C)O)C(C)C)[C@@H](C)O)OC(=O)[C@@H](C)CCCN.Cl | 45 | 1 | 1 | 1 | 0.5 | – |
| CCCCCCCCCCCCC[C@H](CC(=O)N[C@H](C(=O)N[C@@H](C)C(=O)N[C@@H](Cc1ccc(OCC(=O)O)c(NC(=O)CCN)c1)C(=O)N[C@H](C(=O)N1C[C@H](O)C[C@H]1C(=O)N[C@@H](C(=O)N[C@H](C(=O)N1CC[C@H](O)[C@H]1C(=O)N[C@H](C(=O)NCC(=O)N[C@H](C(N)=O)[C@@H](C)O)[C@H](O)CC(N)=O)[C@@H](C)O)[C@@H](C)O)C(C)C)[C@@H](C)O)OC(=O)[C@@H](C)CCCN.Cl | 23 | 0.5 | 0.5 | 0.5 | 0.125 | 0.72 |
| CCCCCCCCCCCCC[C@H](CC(=O)N[C@@H](C(=O)N[C@H](C)C(=O)N[C@@H](Cc1ccc(O)c(NC(=O)C[C@H](N)C(=O)O)c1)C(=O)N[C@H](C(=O)N1C[C@H](O)C[C@H]1C(=O)N[C@@H](C(=O)N[C@H](C(=O)N1CC[C@H](O)[C@H]1C(=O)N[C@H](C(=O)NCC(=O)N[C@@H](C(N)=O)[C@@H](C)O)[C@H](O)CC(N)=O)[C@@H](C)O)[C@@H](C)O)C(C)C)[C@@H](C)O)OC(=O)[C@@H](C)CCCN | 75 | 0.5 (≈ 0.298 µM) | 0.5 (≈ 0.298 µM) | 1 (≈ 0.595 µM) | 0.25 (≈ 0.149 µM) | 0.8 |
| CCCCCCCCCCCCC[C@H](CC(=O)N[C@@H](C(=O)N[C@H](C)C(=O)N[C@@H](Cc1ccc(O)c(NC(=O)CC[C@H](N)C(=O)O)c1)C(=O)N[C@H](C(=O)N1C[C@H](O)C[C@H]1C(=O)N[C@@H](C(=O)N[C@H](C(=O)N1CC[C@H](O)[C@H]1C(=O)N[C@H](C(=O)NCC(=O)N[C@@H](C(N)=O)[C@@H](C)O)[C@H](O)CC(N)=O)[C@@H](C)O)[C@@H](C)O)C(C)C)[C@@H](C)O)OC(=O)[C@@H](C)CCCN | 60 | 1 (≈ 0.59 µM) | 0.5 (≈ 0.295 µM) | 0.5 (≈ 0.295 µM) | 0.5 (≈ 0.295 µM) | 1.02 |
| CCCCCCCCCCCCC[C@H](CC(=O)N[C@@H](C(=O)N[C@H](C)C(=O)N[C@@H](Cc1ccc(OCC(=O)N(C)C)cc1)C(=O)N[C@H](C(=O)N1C[C@H](O)C[C@H]1C(=O)N[C@@H](C(=O)N[C@H](C(=O)N1CC[C@H](O)[C@H]1C(=O)N[C@H](C(=O)NCC(=O)N[C@@H](C(N)=O)[C@@H](C)O)[C@H](O)CC(N)=O)[C@@H](C)O)[C@@H](C)O)C(C)C)[C@@H](C)O)OC(=O)[C@@H](C)CCCN | 85 | 1 (≈ 0.612 µM) | 0.5 (≈ 0.306 µM) | 1 (≈ 0.612 µM) | 0.25 (≈ 0.153 µM) | – |
| CCCCCCCCCCCCC[C@H](CC(=O)N[C@@H](C(=O)N[C@H](C)C(=O)N[C@@H](Cc1ccc(OCC(=O)O)cc1)C(=O)N[C@H](C(=O)N1C[C@H](O)C[C@H]1C(=O)N[C@@H](C(=O)N[C@H](C(=O)N1CC[C@H](O)[C@H]1C(=O)N[C@H](C(=O)NCC(=O)N[C@@H](C(N)=O)[C@@H](C)O)[C@H](O)CC(N)=O)[C@@H](C)O)[C@@H](C)O)C(C)C)[C@@H](C)O)OC(=O)[C@@H](C)CCCN | 76 | 1 (≈ 0.622 µM) | 0.5 (≈ 0.311 µM) | 0.5 (≈ 0.311 µM) | 0.125 (≈ 0.0777 µM) | – |
| CCCCCCCCCCCCC[C@H](CC(=O)N[C@@H](C(=O)N[C@H](C)C(=O)N[C@@H](Cc1ccc(O)c(NC(=O)[C@H](N)CO)c1)C(=O)N[C@H](C(=O)N1C[C@H](O)C[C@H]1C(=O)N[C@@H](C(=O)N[C@H](C(=O)N1CC[C@H](O)[C@H]1C(=O)N[C@H](C(=O)NCC(=O)N[C@@H](C(N)=O)[C@@H](C)O)[C@H](O)CC(N)=O)[C@@H](C)O)[C@@H](C)O)C(C)C)[C@@H](C)O)OC(=O)[C@@H](C)CCCN | 84 | 2 (≈ 1.21 µM) | 1 (≈ 0.605 µM) | 2 (≈ 1.21 µM) | 0.5 (≈ 0.303 µM) | – |
| CCCCCCCCCCCCC[C@H](CC(=O)N[C@@H](C(=O)N[C@H](C)C(=O)N[C@@H](Cc1ccc(O)c(NC(=O)[C@H](N)Cc2c[nH]cn2)c1)C(=O)N[C@H](C(=O)N1C[C@H](O)C[C@H]1C(=O)N[C@@H](C(=O)N[C@H](C(=O)N1CC[C@H](O)[C@H]1C(=O)N[C@H](C(=O)NCC(=O)N[C@@H](C(N)=O)[C@@H](C)O)[C@H](O)CC(N)=O)[C@@H](C)O)[C@@H](C)O)C(C)C)[C@@H](C)O)OC(=O)[C@@H](C)CCCN | 65 | 2 (≈ 1.18 µM) | 2 (≈ 1.18 µM) | 2 (≈ 1.18 µM) | 2 (≈ 1.18 µM) | – |
| CCCCCCCCCCCCC[C@H](CC(=O)N[C@@H](C(=O)N[C@H](C)C(=O)N[C@@H](Cc1ccc(OCC(=O)NCCCn2ccnc2)cc1)C(=O)N[C@H](C(=O)N1C[C@H](O)C[C@H]1C(=O)N[C@@H](C(=O)N[C@H](C(=O)N1CC[C@H](O)[C@H]1C(=O)N[C@H](C(=O)NCC(=O)N[C@@H](C(N)=O)[C@@H](C)O)[C@H](O)CC(N)=O)[C@@H](C)O)[C@@H](C)O)C(C)C)[C@@H](C)O)OC(=O)[C@@H](C)CCCN.Cl | 53 | 2 | 1 | 2 | 1 | – |
| CCCCCCCCCCCCC[C@@H]1CC(=O)N[C@@H]([C@@H](C)O)C(=O)N[C@@H](C)C(=O)N[C@@H](Cc2ccc(O)c(NC(=O)CCC(=O)O)c2)C(=O)N[C@@H](C(C)C)C(=O)N2C[C@H](O)C[C@H]2C(=O)N[C@@H]([C@@H](C)O)C(=O)N[C@@H]([C@@H](C)O)C(=O)N2CC[C@H](O)[C@H]2C(=O)N[C@@H]([C@H](O)CC(N)=O)C(=O)NCC(=O)N[C@@H]([C@@H](C)O)C(=O)N[C@@H](CCCN)C(=O)O1 (TA[X3]V[Hyp]TT[Pro(3S-OH)][Gln(3R-OH)]GT[Orn]; linker N-C via X1) | 79 | 0.5 (≈ 0.303 µM) | 0.5 (≈ 0.303 µM) | 1 (≈ 0.606 µM) | 0.25 (≈ 0.152 µM) | – |
| CCCCCCCCCCCCC[C@@H]1CC(=O)N[C@@H]([C@@H](C)O)C(=O)NC(C)C(=O)N[C@@H](Cc2ccc(O)c(NC(=O)CCC(=O)N3CCNCC3)c2)C(=O)N[C@@H](C(C)C)C(=O)N2C[C@H](O)C[C@H]2C(=O)N[C@@H]([C@@H](C)O)C(=O)N[C@@H]([C@@H](C)O)C(=O)N2CC[C@H](O)[C@H]2C(=O)N[C@@H]([C@H](O)CC(N)=O)C(=O)NCC(=O)N[C@@H]([C@@H](C)O)C(=O)N[C@@H](CCCN)C(=O)O1 (stereo partly drawn) (T[ξA][X2]V[Hyp]TT[Pro(3S-OH)][Gln(3R-OH)]GT[Orn]; linker N-C via X1) | 46 | 1 (≈ 0.582 µM) | 1 (≈ 0.582 µM) | 1 (≈ 0.582 µM) | 0.5 (≈ 0.291 µM) | 0.97 |
| C[C@@H]1[C@H](O)[C@@H](C)/C=C/C=C/C=C/C=C/C=C/C=C/C=C/[C@H](O[C@@H]2O[C@H](C)[C@@H](O)[C@H](N)[C@@H]2O)C[C@@H]2O[C@](O)(C[C@@H](O)C[C@@H](O)[C@H](O)CC[C@@H](O)C[C@@H](O)CC(=O)O[C@H]1C)C[C@H](O)[C@H]2C(=O)O [AMPHOTERICIN B] | – | – | – | – | – | 0.132 |
| OC(Cn1cncn1)(Cn1cncn1)c1ccc(F)cc1F [FLUCONAZOLE] | – | – | – | – | – | > 20 |
